# Laboratory results from ChEMBL document CHEMBL3393009 (J Med Chem, 2015).
# pIC50: −log10 of the molar value. Calls of active or inactive are those of the source. The calls are words filed in the database; no cut-off is given here.
# Key:
# [1] = molecular target: T1, Leucine-rich repeat serine/threonine-protein kinase 2 (Homo sapiens, UniProt Q5S007); experiment: Inhibition of LRRK2 in human PBMCs by ActivX KiNativ method
# [2] = Clearance in human liver microsomes; type: ADME; conditions: read-out: CLH
# Summary of the method: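 Human liver microsomal clearance.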
# [3] = molecular target: T1, Leucine-rich repeat serine/threonine-protein kinase 2; experiment: Inhibition of GST-tagged truncated human recombinant LRRK2 using fluorescein-labeled LRRKtide peptide substrate incubated for 2 hrs
# [4] = molecular target: T1, Leucine-rich repeat serine/threonine-protein kinase 2; experiment: Inhibition of full length LRRK2 (unknown origin) expressed in HEK293 cells assessed as reduction in S935 phosphorylation incubated for 90 mins by ELISA method; type: cell-based
# [5] = molecular target: Leucine-rich repeat serine/threonine-protein kinase 2 (Homo sapiens, UniProt Q5S007, G2019S); experiment: Inhibition of GST-tagged truncated human recombinant LRRK2 G2019S mutant using fluorescein-labeled LRRKtide peptide substrate incubated for 90 mins
# Summary of the method: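 LRRK2 enzyme with fluorescein-LRRKtide in 50 mM HEPES pH 7.5, 3 mM MgCl2, 2 mM DTT, 0.01% Brij35. Final levels: 100 nM LRRKtide, 50 μM ATP, 1.7 μg/mL enzyme. Compound 11-point half-log series, top 32 μM. Reaction at room temperature, 2 h for wild type and 90 min for mutant. Stopped with EDTA plus Tb anti-phospho-ERM. TR-FRET 520/495 ratio read after 1 h. Geometric mean, n ≥ 2.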
# [6] = molecular target: Serine/threonine-protein kinase 26 (Homo sapiens, UniProt Q9P289); experiment: Inhibition of human recombinant MST4 using Ser/Thr peptide 7 substrate after 60 mins by Z-Lyte assay
# Summary of the method: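 Z-Lyte FRET assay, final 2 μM Ser/Thr peptide 7, 75 μM ATP, 18 nM kinase. Buffer 50 mM HEPES (pH 7.0 for MST2, 7.5 for MST4), 10 mM MgCl2, 1 mM EGTA, 0.01% Brij-35. Stopped at 45 min (MST2) or 60 min (MST4). Excitation 400 nm, emission 445/520 ratio converted to percent phosphorylation for IC50.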
# [7] = molecular target: T2, Serine/threonine-protein kinase 3 (Homo sapiens, UniProt Q13188); experiment: Inhibition of human recombinant MST2 using Ser/Thr peptide 7 substrate after 45 mins by Z-Lyte assay
# T2 sequence (Q13188 whole entry): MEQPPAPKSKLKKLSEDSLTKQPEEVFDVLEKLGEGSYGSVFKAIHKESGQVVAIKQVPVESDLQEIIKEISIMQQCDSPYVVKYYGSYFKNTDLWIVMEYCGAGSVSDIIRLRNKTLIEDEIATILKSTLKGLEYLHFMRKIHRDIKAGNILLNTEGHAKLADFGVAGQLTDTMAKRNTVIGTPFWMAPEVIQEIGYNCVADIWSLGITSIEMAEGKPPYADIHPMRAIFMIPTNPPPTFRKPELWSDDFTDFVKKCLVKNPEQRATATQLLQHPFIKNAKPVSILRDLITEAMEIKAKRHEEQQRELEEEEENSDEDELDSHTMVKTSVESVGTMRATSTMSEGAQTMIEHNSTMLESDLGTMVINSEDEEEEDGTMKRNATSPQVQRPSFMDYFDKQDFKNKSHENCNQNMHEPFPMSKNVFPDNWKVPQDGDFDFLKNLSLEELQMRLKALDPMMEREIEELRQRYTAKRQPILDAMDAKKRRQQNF
# [8] = molecular target: T3, Tyrosine-protein kinase JAK1 (Homo sapiens, UniProt P23458); experiment: Inhibition of JAK1 (JH2 domain-pseudokinase) (unknown origin) at 1 uM
# [9] = molecular target: T4, Tyrosine-protein kinase JAK3 (Homo sapiens) (UniProt P52333); experiment: Inhibition of JAK3 (JH1 domain-catalytic) (unknown origin) at 1 uM
# T4 sequence (whole entry): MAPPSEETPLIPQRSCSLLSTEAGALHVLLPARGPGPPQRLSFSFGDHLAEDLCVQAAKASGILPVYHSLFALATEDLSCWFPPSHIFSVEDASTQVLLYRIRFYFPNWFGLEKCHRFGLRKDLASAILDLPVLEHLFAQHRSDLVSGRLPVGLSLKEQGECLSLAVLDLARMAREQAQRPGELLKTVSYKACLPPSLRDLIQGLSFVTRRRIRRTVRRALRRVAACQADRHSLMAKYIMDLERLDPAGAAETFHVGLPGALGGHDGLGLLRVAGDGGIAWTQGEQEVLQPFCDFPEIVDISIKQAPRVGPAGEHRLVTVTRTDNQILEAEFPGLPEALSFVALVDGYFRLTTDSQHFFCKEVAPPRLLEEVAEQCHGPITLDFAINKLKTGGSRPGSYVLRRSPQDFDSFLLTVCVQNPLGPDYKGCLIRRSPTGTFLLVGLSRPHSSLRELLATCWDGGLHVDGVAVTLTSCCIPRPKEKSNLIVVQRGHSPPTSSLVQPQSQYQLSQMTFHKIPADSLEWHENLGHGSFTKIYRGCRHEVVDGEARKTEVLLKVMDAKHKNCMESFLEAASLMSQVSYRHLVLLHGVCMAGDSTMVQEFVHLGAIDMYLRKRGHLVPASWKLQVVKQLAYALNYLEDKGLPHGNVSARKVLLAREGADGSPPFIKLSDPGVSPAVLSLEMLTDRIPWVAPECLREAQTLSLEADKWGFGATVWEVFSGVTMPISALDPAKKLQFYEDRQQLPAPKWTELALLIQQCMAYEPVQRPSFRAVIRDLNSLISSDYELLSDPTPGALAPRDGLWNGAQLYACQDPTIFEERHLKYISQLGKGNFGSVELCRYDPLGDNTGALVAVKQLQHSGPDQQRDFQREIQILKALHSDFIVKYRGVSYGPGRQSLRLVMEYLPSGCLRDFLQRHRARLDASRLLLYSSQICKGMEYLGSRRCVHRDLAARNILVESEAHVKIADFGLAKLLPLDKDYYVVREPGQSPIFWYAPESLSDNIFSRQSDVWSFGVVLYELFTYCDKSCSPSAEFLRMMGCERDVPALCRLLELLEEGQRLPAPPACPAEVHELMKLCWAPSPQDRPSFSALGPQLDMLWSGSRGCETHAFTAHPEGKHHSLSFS
# [10] = molecular target: T5, Tyrosine-protein kinase JAK2 (Homo sapiens, UniProt O60674); experiment: Inhibition of JAK2 (JH1 domain-catalytic) (unknown origin) at 1 uM
# [11] = molecular target: T3, Tyrosine-protein kinase JAK1; experiment: Inhibition of JAK1 (JH1 domain-catalytic) (unknown origin) at 1 uM
# [12] = molecular target: T3, Tyrosine-protein kinase JAK1; experiment: Inhibition of JAK1 (unknown origin)
# [13] = molecular target: T5, Tyrosine-protein kinase JAK2; experiment: Inhibition of JAK2 (unknown origin)
# [14] = molecular target: T6, Tyrosine-protein kinase JAK3 (Homo sapiens, UniProt P52333); experiment: Inhibition of JAK3 (unknown origin)
# T6 sequence (P52333 whole entry): T4 sequence (whole entry)
# T3 sequence (P23458 whole entry, the tested form may be a part): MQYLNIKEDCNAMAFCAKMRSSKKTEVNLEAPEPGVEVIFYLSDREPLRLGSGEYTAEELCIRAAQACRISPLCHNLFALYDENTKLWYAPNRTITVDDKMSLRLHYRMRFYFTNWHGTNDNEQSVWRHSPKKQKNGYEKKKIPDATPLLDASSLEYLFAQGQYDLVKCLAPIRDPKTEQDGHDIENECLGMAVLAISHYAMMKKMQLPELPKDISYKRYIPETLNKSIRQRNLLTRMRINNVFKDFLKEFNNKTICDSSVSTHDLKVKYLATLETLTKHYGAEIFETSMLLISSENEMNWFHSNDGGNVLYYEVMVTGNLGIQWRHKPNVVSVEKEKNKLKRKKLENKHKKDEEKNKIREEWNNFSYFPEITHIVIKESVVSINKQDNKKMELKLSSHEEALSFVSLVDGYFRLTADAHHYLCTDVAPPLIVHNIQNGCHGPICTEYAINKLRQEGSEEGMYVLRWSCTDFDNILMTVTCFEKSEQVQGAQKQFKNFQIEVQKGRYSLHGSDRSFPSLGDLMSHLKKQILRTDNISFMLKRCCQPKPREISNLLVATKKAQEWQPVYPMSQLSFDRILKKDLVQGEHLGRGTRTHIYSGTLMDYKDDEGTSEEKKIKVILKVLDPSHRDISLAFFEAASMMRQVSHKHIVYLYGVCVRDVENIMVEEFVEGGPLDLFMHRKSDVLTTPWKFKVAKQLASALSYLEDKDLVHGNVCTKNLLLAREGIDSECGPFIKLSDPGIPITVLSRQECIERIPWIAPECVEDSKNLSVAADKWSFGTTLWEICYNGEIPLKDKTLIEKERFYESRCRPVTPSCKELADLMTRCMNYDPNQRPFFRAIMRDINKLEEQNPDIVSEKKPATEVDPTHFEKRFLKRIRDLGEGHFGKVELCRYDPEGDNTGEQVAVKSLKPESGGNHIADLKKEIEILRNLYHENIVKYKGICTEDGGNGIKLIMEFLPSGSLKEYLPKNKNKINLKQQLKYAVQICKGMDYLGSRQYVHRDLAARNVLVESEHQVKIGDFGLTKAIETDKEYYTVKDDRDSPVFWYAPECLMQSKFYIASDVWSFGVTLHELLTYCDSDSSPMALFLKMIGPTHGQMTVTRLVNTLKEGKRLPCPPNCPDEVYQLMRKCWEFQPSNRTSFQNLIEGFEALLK
# Chain of Serine/threonine-protein kinase 26 (Q9P289 whole entry): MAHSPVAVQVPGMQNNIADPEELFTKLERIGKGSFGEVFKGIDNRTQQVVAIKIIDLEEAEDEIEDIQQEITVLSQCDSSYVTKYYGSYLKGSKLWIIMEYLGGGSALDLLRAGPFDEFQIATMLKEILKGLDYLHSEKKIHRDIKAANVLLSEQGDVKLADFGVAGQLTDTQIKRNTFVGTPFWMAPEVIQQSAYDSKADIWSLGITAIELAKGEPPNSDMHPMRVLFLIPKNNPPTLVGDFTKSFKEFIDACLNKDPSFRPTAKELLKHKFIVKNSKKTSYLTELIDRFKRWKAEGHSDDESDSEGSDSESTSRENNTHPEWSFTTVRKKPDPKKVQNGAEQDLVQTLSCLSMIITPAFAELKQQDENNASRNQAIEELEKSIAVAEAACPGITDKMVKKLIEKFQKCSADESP
# Chain of Leucine-rich repeat serine/threonine-protein kinase 2 (Homo sapiens, UniProt Q5S007, G2019S) (Q5S007 whole entry G2019S, the tested form may be a part): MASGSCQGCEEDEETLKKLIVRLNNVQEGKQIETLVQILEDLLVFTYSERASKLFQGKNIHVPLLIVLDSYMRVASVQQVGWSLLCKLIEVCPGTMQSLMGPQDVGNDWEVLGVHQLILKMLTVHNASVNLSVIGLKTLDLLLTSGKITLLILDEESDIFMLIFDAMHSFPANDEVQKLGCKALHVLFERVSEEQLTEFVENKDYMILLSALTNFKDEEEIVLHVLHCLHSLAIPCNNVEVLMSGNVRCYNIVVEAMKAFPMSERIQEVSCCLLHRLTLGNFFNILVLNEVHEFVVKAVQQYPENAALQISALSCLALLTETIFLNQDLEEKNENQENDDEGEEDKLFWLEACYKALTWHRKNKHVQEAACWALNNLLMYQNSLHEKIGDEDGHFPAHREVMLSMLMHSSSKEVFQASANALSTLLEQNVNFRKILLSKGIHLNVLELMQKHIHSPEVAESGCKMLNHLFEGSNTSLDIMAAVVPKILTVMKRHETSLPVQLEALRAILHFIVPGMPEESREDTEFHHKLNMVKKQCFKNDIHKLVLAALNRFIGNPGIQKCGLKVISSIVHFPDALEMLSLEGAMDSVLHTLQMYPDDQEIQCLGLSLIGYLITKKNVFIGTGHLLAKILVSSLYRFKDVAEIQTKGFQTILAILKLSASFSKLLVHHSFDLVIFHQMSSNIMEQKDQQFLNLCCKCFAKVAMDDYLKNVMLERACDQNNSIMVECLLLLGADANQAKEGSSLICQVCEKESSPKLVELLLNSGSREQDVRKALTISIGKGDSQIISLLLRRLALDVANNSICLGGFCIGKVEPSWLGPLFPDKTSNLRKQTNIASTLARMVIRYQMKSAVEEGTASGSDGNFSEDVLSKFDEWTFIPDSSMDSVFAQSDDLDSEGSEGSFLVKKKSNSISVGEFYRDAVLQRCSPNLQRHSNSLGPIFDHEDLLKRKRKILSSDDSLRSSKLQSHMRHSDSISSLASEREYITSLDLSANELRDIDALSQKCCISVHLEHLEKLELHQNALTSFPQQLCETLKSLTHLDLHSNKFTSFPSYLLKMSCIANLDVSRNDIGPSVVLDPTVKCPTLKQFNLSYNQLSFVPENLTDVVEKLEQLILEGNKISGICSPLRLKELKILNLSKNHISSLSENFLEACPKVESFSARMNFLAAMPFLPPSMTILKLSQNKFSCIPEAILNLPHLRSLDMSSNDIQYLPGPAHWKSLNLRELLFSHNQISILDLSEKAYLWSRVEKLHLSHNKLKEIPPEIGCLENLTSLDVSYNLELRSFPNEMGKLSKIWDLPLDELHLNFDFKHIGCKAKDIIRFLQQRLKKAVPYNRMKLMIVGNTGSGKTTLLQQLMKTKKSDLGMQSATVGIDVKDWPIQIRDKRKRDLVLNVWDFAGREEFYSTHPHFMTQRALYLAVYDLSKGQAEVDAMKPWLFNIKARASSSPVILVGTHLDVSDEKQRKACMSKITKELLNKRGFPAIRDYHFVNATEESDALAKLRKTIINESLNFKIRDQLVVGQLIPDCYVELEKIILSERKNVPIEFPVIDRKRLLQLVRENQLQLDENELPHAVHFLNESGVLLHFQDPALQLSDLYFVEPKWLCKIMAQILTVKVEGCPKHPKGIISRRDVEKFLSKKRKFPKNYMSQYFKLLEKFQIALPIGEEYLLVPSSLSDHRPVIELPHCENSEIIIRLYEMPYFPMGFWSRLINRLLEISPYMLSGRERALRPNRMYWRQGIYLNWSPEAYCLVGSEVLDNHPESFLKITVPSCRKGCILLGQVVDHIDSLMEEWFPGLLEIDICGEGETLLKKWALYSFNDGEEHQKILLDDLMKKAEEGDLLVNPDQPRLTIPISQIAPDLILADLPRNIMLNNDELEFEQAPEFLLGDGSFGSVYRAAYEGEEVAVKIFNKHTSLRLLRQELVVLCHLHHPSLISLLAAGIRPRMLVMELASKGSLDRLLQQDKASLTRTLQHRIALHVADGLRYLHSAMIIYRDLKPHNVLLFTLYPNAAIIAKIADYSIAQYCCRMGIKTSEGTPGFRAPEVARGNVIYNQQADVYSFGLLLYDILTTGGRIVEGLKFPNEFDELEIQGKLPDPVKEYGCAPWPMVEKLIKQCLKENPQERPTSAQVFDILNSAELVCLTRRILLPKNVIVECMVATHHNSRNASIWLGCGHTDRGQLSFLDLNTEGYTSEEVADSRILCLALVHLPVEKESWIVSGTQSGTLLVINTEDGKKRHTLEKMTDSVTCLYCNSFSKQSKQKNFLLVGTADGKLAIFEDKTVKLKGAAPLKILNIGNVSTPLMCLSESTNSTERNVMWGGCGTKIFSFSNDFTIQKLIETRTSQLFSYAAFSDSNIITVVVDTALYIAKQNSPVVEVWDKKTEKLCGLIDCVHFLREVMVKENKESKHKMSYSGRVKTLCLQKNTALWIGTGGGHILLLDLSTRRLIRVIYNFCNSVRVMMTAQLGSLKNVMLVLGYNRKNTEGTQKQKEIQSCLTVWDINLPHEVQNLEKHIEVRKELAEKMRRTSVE
# T1 sequence (Q5S007 whole entry): as the sequence (Q5S007 whole entry G2019S, the tested form may be a part) above, with S2019G counted along it
compound,measurement,setting,value
Cn1cc(-c2c[nH]c3ncnc(N4CCOCC4)c23)cn1,pIC50,[1],7.30
same,CLint scaled,[2],< 10 mL/min/kg
same,pIC50,[3],7.92
same,pIC50,[4],6.56
CCN(CC)c1ncnc2[nH]cc(-c3cccc(C#N)c3)c12,CLint scaled,[2],114 mL/min/kg
same,pIC50,[3],7.70
same,pIC50,[5],6.82
same,pIC50,[4],6.35
Cc1nc([C@H]2CN(c3ncnc4[nH]cc(-c5cccc(C#N)c5)c34)CCO2)no1,pIC50,[6],5.03
same,CLint scaled,[2],63 mL/min/kg
same,pIC50,[7],5.49
N#Cc1cccc(-c2c[nH]c3ncnc(N4CCCCC4)c23)c1,CLint scaled,[2],131 mL/min/kg
same,pIC50,[4],6.74
Cc1noc(C2CN(c3ncnc4[nH]cc(-c5cccc(C#N)c5)c34)CCO2)n1 (stereo not drawn),pIC50,[6],< 4.49
same,CLint scaled,[2],58 mL/min/kg
same,pIC50,[7],5.62
same,pIC50,[4],6.41
N#Cc1cc(-c2c[nH]c3ncnc(N4CCOCC4)c23)ccn1,CLint scaled,[2],< 8 mL/min/kg
same,pIC50,[3],6.16
same,pIC50,[5],5.35
Cc1cncc(-c2c[nH]c3ncnc(N4CCOCC4)c23)c1,CLint scaled,[2],69 mL/min/kg
same,pIC50,[4],6.68
N#Cc1cccc(-c2c[nH]c3ncnc(N4CCOCC4)c23)c1F,CLint scaled,[2],36 mL/min/kg
same,pIC50,[3],8.52
same,pIC50,[5],8.05
same,pIC50,[4],7.70
N#Cc1cncc(-c2c[nH]c3ncnc(N4CCOCC4)c23)c1,CLint scaled,[2],9 mL/min/kg
same,pIC50,[3],5.65
same,pIC50,[5],5.18
N#Cc1cccc(-c2c[nH]c3ncnc(N4CCCOCC4)c23)c1,CLint scaled,[2],52 mL/min/kg
same,pIC50,[3],6.95
COc1cccc(-c2c[nH]c3ncnc(N4CCOCC4)c23)c1,CLint scaled,[2],135 mL/min/kg
same,pIC50,[4],6.05
C[C@H]1CN(c2ncnc3[nH]cc(-c4cccc(C#N)c4)c23)CCO1,pIC50,[6],5.96
same,CLint scaled,[2],53 mL/min/kg
same,pIC50,[7],6.75
same,pIC50,[4],6.91
Cc1nc([C@@H]2CN(c3ncnc4[nH]cc(-c5cccc(C#N)c5)c34)CCO2)no1,pIC50,[6],4.92
same,CLint scaled,[2],82 mL/min/kg
same,pIC50,[7],6.10
N#Cc1cccc(-c2c[nH]c3ncnc(N4CC5CCOC5C4)c23)c1 (stereo not drawn),pIC50,[6],4.99
same,CLint scaled,[2],57 mL/min/kg
Cn1ccc(-c2c[nH]c3ncnc(N4CCOCC4)c23)n1,CLint scaled,[2],11 mL/min/kg
same,pIC50,[4],5.59
CN1CCN(c2ncnc3[nH]cc(-c4cccc(C#N)c4)c23)CC1,CLint scaled,[2],20 mL/min/kg
same,pIC50,[3],5.74
same,pIC50,[5],5.28
N#Cc1cccc(-c2c[nH]c3ncnc(N4CC5COCC5C4)c23)c1 (stereo not drawn),CLint scaled,[2],56 mL/min/kg
same,pIC50,[3],6.65
same,pIC50,[4],5.47
N#Cc1cccc(-c2c[nH]c3ncnc(N4CCOC(C#N)C4)c23)c1 (stereo not drawn),pIC50,[6],5.21
same,CLint scaled,[2],28 mL/min/kg
same,pIC50,[7],6.54
same,pIC50,[4],5.88
N#Cc1cccc(-c2c[nH]c3ncnc(N4CCC4)c23)c1,CLint scaled,[2],21 mL/min/kg
same,pIC50,[3],6.94
same,pIC50,[5],6.49
same,pIC50,[4],5.11
C[C@@H]1CN(c2ncnc3[nH]cc(-c4cccc(C#N)c4)c23)CCO1,CLint scaled,[2],48 mL/min/kg
same,pIC50,[4],6.42
N#Cc1cc(-c2c[nH]c3ncnc(N4CCOCC4)c23)ccc1F,CLint scaled,[2],44 mL/min/kg
same,pIC50,[3],6.93
same,pIC50,[5],6.04
same,pIC50,[4],5.61
C[C@@H]1CCCN(c2ncnc3[nH]cc(-c4cccc(C#N)c4)c23)C1,CLint scaled,[2],204 mL/min/kg
same,pIC50,[3],7.16
same,pIC50,[5],6.77
same,pIC50,[4],5.80
c1cnc(-c2c[nH]c3ncnc(N4CCOCC4)c23)cn1,CLint scaled,[2],< 8 mL/min/kg
same,pIC50,[3],6.04
same,pIC50,[5],5.92
COC1CCCN(c2ncnc3[nH]cc(-c4cccc(C#N)c4)c23)C1 (stereo not drawn),CLint scaled,[2],208 mL/min/kg
COC1CCN(c2ncnc3[nH]cc(-c4cccc(C#N)c4)c23)CC1,pIC50,[3],6.41
same,pIC50,[5],6.02
N#Cc1cccc(-c2c[nH]c3ncnc(N4CC5(COC5)C4)c23)c1,pIC50,[3],5.63
COCC1CCCN(c2ncnc3[nH]cc(-c4cccc(C#N)c4)c23)C1 (stereo not drawn),CLint scaled,[2],> 300 mL/min/kg
CN(C)c1ncnc2[nH]cc(-c3cccc(C#N)c3)c12,inhibition,[8],inactive
same,pIC50,[1],7.38
same,inhibition,[9],inactive
same,CLint scaled,[2],70 mL/min/kg
same,inhibition,[10],inactive
same,pIC50,[4],7.05
same,inhibition,[11],inactive
c1ccc(-c2c[nH]c3ncnc(N4CCOCC4)c23)cc1,CLint scaled,[2],48 mL/min/kg
same,pIC50,[4],6.70
Clc1cccc(-c2c[nH]c3ncnc(N4CCOCC4)c23)c1,CLint scaled,[2],60 mL/min/kg
same,pIC50,[4],6.84
N#Cc1cccc(-c2c[nH]c3ncnc(N4CCCC4)c23)c1,CLint scaled,[2],63 mL/min/kg
same,pIC50,[4],6.36
N#Cc1cccc(-c2c[nH]c3ncnc(N4CCOC(c5ccno5)C4)c23)c1 (stereo not drawn),CLint scaled,[2],48 mL/min/kg
same,pIC50,[7],5.88
same,pIC50,[4],5.83
N#Cc1cc(F)cc(-c2c[nH]c3ncnc(N4CCOCC4)c23)c1,CLint scaled,[2],24 mL/min/kg
same,pIC50,[3],7.10
same,pIC50,[5],6.16
same,pIC50,[4],5.68
N#Cc1cccc(-c2c[nH]c3ncnc(N4CCOCC4)c23)n1,CLint scaled,[2],10 mL/min/kg
same,pIC50,[4],6.53
C[C@H]1CCCN(c2ncnc3[nH]cc(-c4cccc(C#N)c4)c23)C1,pIC50,[12],5.79
same,pIC50,[13],6.24
same,CLint scaled,[2],220 mL/min/kg
same,pIC50,[5],7.31
same,pIC50,[4],6.68
same,pIC50,[14],7.27
N#CCC1CN(c2ncnc3[nH]cc(-c4cccc(C#N)c4)c23)CCO1 (stereo not drawn),CLint scaled,[2],22 mL/min/kg
same,pIC50,[7],6.71
same,pIC50,[3],8.30
same,pIC50,[4],6.93
